Measured values: ChEMBL document CHEMBL1629416, “Developing dual functional allosteric modulators of GABA(A) receptors” (Bioorg Med Chem, 2010)

How the values were obtained:
[1] = target: T1, GABA-A receptor; alpha-2/beta-3/gamma-2 (Homo sapiens) (UniProt P18507+P28472+P47869); test: Positive allosteric modulation of human alpha2beta3gamma2 GABA receptor expressed in Xenopus laevis oocytes at 1 uM; assay type: cell-based; details: Oocyte
Procedure, shortened: (§1)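 Two-electrode voltage clamp on oocytes expressing human α/β/γ2 subtypes, used 2–10 days after injection. […] Baseline was the mean of three GABA-alone pulses. Result is % modulation, mean ± SEM over individual oocytes.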

[2] = target: T2, GABA-A receptor; alpha-5/beta-3/gamma-2 (Homo sapiens) (UniProt P18507+P28472+P31644); test: Positive allosteric modulation of human alpha5beta3gamma2 GABA receptor expressed in Xenopus laevis oocytes at 1 uM; assay type: cell-based; details: Oocyte; procedure, shortened: as §1
[3] = target: GABA-A receptor; alpha-1/beta-2/gamma-2 (Homo sapiens) (UniProt P14867+P47870+P18507); test: Negative allosteric modulation of human alpha1beta2gamma2 GABA receptor expressed in Xenopus laevis oocytes at 1 uM; assay type: cell-based; details: Oocyte
[4] = target: T3, GABA-A receptor; alpha-1/beta-2/gamma-2 (Homo sapiens, UniProt P14867+P18507+P47870); test: Binding affinity to human alpha1beta2gamma2 GABA receptor expressed in Xenopus laevis oocytes; assay type: cell-based, Oocyte
T3 sequence (P14867 whole entry): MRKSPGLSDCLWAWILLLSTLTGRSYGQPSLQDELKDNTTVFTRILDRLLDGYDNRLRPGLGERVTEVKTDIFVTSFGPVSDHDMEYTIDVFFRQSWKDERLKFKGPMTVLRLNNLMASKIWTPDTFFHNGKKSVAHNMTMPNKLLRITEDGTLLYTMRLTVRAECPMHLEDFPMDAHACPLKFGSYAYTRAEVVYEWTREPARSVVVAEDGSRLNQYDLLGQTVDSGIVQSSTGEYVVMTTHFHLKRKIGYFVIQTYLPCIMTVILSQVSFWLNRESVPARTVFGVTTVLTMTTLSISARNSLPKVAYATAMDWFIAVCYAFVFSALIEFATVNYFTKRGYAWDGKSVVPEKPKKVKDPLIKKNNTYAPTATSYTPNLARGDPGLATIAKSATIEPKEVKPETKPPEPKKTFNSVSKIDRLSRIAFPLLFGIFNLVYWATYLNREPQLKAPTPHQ
T3 sequence (P47870 whole entry): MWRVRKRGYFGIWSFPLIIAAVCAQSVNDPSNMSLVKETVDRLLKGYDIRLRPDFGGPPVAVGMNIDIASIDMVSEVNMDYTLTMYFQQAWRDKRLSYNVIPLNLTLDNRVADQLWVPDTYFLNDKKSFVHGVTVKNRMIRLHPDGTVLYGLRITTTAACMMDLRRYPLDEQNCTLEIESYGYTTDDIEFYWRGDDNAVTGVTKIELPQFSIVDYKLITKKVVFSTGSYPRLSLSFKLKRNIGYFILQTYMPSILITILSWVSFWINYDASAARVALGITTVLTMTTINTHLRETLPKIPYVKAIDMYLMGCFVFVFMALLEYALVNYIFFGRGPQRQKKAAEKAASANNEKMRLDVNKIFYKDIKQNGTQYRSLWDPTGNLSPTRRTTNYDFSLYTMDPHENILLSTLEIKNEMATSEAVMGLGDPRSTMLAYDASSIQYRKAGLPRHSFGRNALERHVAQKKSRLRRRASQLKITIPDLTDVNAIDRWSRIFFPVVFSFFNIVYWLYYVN
T3 sequence (P18507 whole entry): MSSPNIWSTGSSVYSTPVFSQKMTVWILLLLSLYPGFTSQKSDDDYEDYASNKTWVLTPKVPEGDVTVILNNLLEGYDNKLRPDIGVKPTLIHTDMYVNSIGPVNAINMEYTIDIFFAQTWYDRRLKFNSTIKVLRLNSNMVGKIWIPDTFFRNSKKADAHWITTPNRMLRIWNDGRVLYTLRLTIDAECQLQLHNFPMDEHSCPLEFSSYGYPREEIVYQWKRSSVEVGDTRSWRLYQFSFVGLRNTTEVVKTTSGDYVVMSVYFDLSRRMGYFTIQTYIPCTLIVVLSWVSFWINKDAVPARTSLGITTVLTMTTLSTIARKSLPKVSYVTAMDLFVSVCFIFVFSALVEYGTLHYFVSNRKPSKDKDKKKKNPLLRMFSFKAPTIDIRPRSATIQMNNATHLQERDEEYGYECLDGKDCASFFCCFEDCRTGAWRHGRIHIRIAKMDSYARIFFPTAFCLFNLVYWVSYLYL

[5] = target: T4, GABA-A receptor; alpha-5/beta-3/gamma-2 (Homo sapiens, UniProt P18507+P28472+P31644); test: Binding affinity to human alpha5beta3gamma2 GABA receptor expressed in Xenopus laevis oocytes; assay type: cell-based, Oocyte
T4 sequence (P18507 whole entry): T3 sequence (P18507 whole entry)
T4 sequence (P28472 whole entry): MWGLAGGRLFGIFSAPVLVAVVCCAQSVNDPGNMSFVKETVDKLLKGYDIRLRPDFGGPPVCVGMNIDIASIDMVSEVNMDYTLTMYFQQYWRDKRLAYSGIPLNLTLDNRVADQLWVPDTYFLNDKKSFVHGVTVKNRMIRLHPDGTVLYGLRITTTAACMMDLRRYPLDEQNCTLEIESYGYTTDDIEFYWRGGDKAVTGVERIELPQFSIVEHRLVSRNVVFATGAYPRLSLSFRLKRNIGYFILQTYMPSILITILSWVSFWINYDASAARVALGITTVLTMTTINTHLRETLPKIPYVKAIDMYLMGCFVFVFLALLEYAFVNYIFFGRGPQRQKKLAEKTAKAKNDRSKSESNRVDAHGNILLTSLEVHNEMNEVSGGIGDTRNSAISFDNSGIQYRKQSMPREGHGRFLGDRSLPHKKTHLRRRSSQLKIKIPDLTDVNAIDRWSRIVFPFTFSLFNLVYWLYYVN
T4 sequence (P31644 whole entry): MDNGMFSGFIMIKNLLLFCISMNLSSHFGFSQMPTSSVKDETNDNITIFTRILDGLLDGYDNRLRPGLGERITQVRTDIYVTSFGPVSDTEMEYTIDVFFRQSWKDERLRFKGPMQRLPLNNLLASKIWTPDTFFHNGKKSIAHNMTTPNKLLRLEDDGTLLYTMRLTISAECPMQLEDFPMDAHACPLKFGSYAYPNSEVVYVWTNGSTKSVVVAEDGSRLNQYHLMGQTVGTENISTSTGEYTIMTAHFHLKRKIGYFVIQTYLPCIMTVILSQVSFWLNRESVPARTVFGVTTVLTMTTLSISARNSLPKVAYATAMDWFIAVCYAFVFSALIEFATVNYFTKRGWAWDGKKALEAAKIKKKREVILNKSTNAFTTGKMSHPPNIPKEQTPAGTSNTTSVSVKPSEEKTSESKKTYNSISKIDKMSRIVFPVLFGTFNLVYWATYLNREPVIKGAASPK

[6] = target: GABA-A receptor; alpha-3/beta-3/gamma-2 (Homo sapiens) (UniProt P18507+P28472+P34903); test: Negative allosteric modulation of human alpha3beta3gamma2 GABA receptor expressed in Xenopus laevis oocytes at 1 uM; assay type: cell-based; details: Oocyte
[7] = target: T1, GABA-A receptor; alpha-2/beta-3/gamma-2 (Homo sapiens); test: Negative allosteric modulation of human alpha2beta3gamma2 GABA receptor expressed in Xenopus laevis oocytes at 1 uM; assay type: cell-based; details: Oocyte; procedure, shortened: as §1
[8] = target: T5, GABA-A receptor; alpha-2/beta-3/gamma-2 (Homo sapiens, UniProt P18507+P28472+P47869); test: Binding affinity to human alpha2beta3gamma2 GABA receptor expressed in Xenopus laevis oocytes; assay type: cell-based, Oocyte
T5 sequence (P18507 whole entry): T3 sequence (P18507 whole entry)
T5 sequence (P28472 whole entry): T4 sequence (P28472 whole entry)
T5 sequence (P47869 whole entry): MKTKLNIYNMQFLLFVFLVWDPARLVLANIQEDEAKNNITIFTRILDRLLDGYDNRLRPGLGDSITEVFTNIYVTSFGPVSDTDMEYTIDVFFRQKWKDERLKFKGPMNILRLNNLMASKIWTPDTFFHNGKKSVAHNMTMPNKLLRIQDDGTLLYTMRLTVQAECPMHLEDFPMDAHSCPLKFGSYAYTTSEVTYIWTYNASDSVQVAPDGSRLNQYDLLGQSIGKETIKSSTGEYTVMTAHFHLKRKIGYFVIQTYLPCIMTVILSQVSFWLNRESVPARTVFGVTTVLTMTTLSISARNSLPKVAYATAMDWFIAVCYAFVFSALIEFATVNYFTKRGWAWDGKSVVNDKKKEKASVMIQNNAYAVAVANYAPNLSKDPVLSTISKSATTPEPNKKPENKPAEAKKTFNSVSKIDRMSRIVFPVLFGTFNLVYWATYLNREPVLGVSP

[9] = target: T6, GABA-A receptor; alpha-3/beta-3/gamma-2 (Homo sapiens, UniProt P18507+P28472+P34903); test: Binding affinity to human alpha3beta3gamma2 GABA receptor expressed in Xenopus laevis oocytes; assay type: cell-based, Oocyte
T6 sequence (P18507 whole entry): T3 sequence (P18507 whole entry)
T6 sequence (P28472 whole entry): T4 sequence (P28472 whole entry)
T6 sequence (P34903 whole entry): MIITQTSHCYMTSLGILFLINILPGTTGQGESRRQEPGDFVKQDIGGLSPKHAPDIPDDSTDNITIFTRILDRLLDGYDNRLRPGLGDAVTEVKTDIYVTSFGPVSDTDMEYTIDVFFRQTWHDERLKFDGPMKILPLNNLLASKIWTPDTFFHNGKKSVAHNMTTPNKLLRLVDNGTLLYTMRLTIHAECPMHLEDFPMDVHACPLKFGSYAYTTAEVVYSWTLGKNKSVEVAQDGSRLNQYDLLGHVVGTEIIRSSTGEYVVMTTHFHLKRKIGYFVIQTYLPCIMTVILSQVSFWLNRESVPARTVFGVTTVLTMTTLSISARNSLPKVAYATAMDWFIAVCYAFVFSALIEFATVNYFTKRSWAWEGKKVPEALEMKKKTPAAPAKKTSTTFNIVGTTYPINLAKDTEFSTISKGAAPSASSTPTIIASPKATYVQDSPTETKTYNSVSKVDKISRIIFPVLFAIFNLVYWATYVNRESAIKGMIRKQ

[10] = target: T2, GABA-A receptor; alpha-5/beta-3/gamma-2 (Homo sapiens); test: Negative allosteric modulation of human alpha5beta3gamma2 GABA receptor expressed in Xenopus laevis oocytes at 1 uM; assay type: cell-based; details: Oocyte; procedure, shortened: as §1
[11] = target: T5, GABA-A receptor; alpha-2/beta-3/gamma-2; test: Displacement of [3H]flunitrazepam from human alpha2beta3gamma2 GABA receptor in Sf9 membranes after 1 hr by liquid scintillation counting
Procedure, shortened: (§2)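 [3H]Flunitrazepam (3 nM) competition on recombinant Sf9 membranes co-expressing α, β and γ2 subunits. Compound incubated 1 h at 4 °C in 20 mM Tris–citrate, 200 mM NaCl, pH 7.8, with membrane protein.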

[12] = target: T4, GABA-A receptor; alpha-5/beta-3/gamma-2; test: Displacement of [3H]flunitrazepam from human alpha5beta3gamma2 GABA receptor in Sf9 membranes after 1 hr by liquid scintillation counting; procedure, shortened: as §2

SMILES	Activity [1]	Activity [2]	Activity [10]	further results
CC1CN(C(=O)c2nnc3c(-c4ncccn4)c(F)ccc3c2N)C1	18%	0%		
CCc1c(C(=O)OC)ncc2[nH]c3cc(OC)c(OC)cc3c12			69%	Activity [3]: 68%; EC50 [4]: 9 nM; EC50 [5]: 3 nM; Activity [6]: 58%; Activity [7]: 61%; EC50 [8]: 14 nM; EC50 [9]: 10 nM
Nc1c(C(=O)N2CCC2)nnc2c(-c3ncccn3)c(F)ccc12	8%	10%		
Nc1c2c(nc3c(-c4cncnc4)cccc13)CN(C1CCC1)C2=O	18%		2%	Ki [11]: 1.5 nM; Ki [12]: 12 nM
Nc1c(C(=O)NC2CC2)nnc2c(-c3ncccn3)c(F)ccc12	39%	2%		
Nc1c(C(=O)N2CC(F)(F)C2)nnc2c(-c3ncccn3)c(F)ccc12		13%		Activity [7]: 7%
CC1CN(C(=O)c2nnc3c(-c4ncccn4)cccc3c2N)C1	14%		35%	
Nc1c(C(=O)N2CC(F)(F)C2)nnc2c(-c3ncccn3)cccc12	6%		4%	
